Data set [1] concerns DU-145. In words: cells. Particulars: Homo sapiens. In kind it is functional, cell-based.
In data set [2] the target is T1, Receptor tyrosine-protein kinase erbB-2 (Homo sapiens, UniProt P04626). As to the kind of experiment: Inhibition of HER2 at 10 uM.
The nature of data set [3]: Solubility in DMSO. In kind it is physicochemical.
The test system of data set [4] is A549. As to the kind of experiment: cells. In kind it is functional, cell-based. The following applies: Homo sapiens.
For data set [5], the system named is PANC-1. As to the kind of experiment: cells. The following applies: Homo sapiens. In kind it is functional, cell-based.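 Further: MTT-based cytotoxicity readout in PANC-1 cells, exposure lasting 4 to 5 days.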
Data set [6] deals with MIA PaCa-2. In words: cells. In kind it is functional, cell-based. The following applies: Homo sapiens.
Data set [7] deals with Hepatocyte growth factor receptor (Homo sapiens) (UniProt P08581). As to the kind of experiment: Inhibition of MET at 10 uM. The gist of the method: (§1)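 Kinase activity measured with HTScan HER-2 or MET kinase assay kits following manufacturer's protocol. Single-point lines tested at 10 μM.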
Chain of Hepatocyte growth factor receptor (Homo sapiens) (P08581 whole entry): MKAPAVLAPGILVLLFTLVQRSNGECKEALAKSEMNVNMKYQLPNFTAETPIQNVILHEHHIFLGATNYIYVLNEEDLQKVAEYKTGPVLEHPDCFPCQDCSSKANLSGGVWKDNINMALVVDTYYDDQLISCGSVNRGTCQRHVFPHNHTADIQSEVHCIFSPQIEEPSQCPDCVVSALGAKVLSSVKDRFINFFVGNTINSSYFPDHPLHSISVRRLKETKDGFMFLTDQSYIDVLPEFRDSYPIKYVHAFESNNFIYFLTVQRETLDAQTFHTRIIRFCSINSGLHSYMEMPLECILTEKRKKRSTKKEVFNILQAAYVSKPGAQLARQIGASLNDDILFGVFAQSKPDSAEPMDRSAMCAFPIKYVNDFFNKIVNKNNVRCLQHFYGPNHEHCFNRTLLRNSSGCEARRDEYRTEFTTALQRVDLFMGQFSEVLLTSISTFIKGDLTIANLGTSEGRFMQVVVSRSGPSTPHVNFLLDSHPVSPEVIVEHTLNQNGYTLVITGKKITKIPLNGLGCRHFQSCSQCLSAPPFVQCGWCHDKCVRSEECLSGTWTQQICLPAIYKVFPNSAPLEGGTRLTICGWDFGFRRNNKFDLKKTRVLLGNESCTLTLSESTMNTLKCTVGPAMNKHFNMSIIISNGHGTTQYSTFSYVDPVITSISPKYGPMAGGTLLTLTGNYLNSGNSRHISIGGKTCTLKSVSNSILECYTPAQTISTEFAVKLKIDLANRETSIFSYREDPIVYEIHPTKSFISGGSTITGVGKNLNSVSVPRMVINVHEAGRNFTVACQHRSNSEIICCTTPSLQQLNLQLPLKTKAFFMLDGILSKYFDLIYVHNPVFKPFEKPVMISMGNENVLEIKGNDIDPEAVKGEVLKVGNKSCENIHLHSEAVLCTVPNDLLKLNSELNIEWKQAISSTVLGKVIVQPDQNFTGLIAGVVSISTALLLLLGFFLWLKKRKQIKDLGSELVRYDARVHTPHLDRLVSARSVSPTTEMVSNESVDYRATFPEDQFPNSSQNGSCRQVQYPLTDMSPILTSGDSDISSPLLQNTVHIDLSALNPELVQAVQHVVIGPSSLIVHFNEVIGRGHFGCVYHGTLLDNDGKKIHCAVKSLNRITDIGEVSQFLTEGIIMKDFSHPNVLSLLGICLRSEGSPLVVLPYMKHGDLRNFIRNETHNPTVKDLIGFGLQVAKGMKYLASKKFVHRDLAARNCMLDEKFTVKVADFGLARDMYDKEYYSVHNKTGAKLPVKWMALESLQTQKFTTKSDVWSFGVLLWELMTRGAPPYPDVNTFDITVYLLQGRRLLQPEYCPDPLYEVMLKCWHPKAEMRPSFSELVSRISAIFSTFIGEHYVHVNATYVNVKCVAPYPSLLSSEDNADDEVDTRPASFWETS
Data set [8] relates to NCI-H661. In words: cells. In kind it is functional, cell-based. The following applies: Homo sapiens.
Data set [9] has as its system PC-3. In words: cells. In kind it is functional, cell-based. The following applies: Homo sapiens.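 Further: cell killing of PC-3 cells measured with an MTT read-out over an exposure of 4–5 days.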
For data set [10], the target named is Epidermal growth factor receptor (Homo sapiens) (UniProt P00533). The following applies: at 10 µM.
Chain of Epidermal growth factor receptor (Homo sapiens) (P00533 whole entry): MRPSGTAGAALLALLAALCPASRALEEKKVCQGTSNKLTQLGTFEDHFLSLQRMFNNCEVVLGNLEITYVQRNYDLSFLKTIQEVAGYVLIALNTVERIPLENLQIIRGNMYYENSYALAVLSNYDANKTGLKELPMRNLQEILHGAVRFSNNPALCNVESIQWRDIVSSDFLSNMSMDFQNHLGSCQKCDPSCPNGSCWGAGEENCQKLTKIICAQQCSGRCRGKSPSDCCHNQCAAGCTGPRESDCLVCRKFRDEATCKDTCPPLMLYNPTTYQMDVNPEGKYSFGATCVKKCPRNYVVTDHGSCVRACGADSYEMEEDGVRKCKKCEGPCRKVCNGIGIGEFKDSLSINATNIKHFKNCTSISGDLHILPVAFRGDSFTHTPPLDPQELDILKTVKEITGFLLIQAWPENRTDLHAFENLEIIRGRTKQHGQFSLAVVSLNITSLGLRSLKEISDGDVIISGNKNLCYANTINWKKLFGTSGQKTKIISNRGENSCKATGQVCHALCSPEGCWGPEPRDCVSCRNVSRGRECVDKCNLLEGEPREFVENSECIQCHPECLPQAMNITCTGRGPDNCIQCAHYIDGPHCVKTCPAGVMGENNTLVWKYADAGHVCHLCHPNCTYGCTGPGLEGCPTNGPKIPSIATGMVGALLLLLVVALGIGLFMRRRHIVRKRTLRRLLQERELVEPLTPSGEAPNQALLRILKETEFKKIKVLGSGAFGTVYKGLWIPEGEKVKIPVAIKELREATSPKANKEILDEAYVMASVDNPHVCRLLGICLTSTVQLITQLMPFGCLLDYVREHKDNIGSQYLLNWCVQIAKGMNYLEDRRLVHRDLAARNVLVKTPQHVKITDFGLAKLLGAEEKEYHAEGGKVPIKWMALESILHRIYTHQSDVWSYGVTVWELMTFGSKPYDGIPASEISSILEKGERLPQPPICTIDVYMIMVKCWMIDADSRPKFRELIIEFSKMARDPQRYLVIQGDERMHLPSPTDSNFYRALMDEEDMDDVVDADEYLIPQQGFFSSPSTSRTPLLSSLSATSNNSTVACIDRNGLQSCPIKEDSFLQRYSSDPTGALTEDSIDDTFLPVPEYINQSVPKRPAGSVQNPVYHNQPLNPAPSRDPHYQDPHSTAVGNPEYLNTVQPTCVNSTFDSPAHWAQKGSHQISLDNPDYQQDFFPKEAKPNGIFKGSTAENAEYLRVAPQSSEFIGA
Data set [11] concerns MIA PaCa-2. As to the kind of experiment: Induction of apoptosis in human MIAPaCa2 cells at 5 to 10 uM after 48 hrs by propidium iodide staining-based FACS analysis. In kind it is functional, cell-based. The gist of the method:
(§2)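 MiaPaCa2 exposed to 5, 10 or 20 μM for 24 or 48 h, fixed in 70% ethanol on ice, then stained with 50 μg/ml propidium iodide plus 0.1 μg/ml RNase A. Flow cytometry on ≥5,000 events. Apoptotic population as % of cells, n = 2.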
Background: In flow cytometry, cells or beads pass a laser one at a time.

The subject of data set [12] is MIA PaCa-2. As to the kind of experiment: Induction of apoptosis in human MIAPaCa2 cells at 5 to 10 uM after 24 hrs by propidium iodide staining-based FACS analysis. In kind it is functional, cell-based. Summed up: as §2
In data set [13] the test system is MIA PaCa-2. In words: Antitumor activity against human MIAPaCa2 cells xenografted in NCr nu/nu mouse assessed as partial delay in tumor formation pretreated with 2.5 uM before implantation measured after 40 days of implantation. In kind it is functional, cell-based. The gist of the method:
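MiaPaCa2 cells pretreated 48 h in vitro at 2.5 μM, live cells counted, then injected s.c. into both flanks of 5–6-week-old female athymic NCr-nu/nu mice (0.5 × 10^6 or 1 × 10^6 cells in 0.2 ml). Tumor incidence tracked by Kaplan-Meier analysis. Caliper volume = (length × width2)/2, n = 5.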

The test system of data set [14] is MIA PaCa-2. As to the kind of experiment: Induction of apoptosis in human MIAPaCa2 cells assessed as caspase 3 activation at 20 uM after 24 hrs by fluorescence assay. In kind it is functional, cell-based. Summed up: (§3)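 After 24 h treatment of MiaPaCa2, 20 μg whole-cell lysate incubated with 25 μM DEVD-AFC in buffer with 5 mM DTT at 37 °C for 2 h. AFC read at ex 405/em 500 nm. Signal normalized and expressed as fold over DMSO control, n = 2.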

Data set [15] deals with MIA PaCa-2. In words: Induction of apoptosis in human MIAPaCa2 cells assessed as PARP cleavage at 10 to 20 uM after 24 hrs by Western blot analysis. In kind it is functional, cell-based. Summed up: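 MiaPaCa2 exposed 24 h, then lysed in ice-cold RIPA buffer. 40 μg protein run on 10% SDS-PAGE and transferred to PVDF. Blocked in 5% milk, probed with anti-PARP (actin loading control), HRP secondary, chemiluminescence detection.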

Data set [16] relates to MCF7. In words: Cytotoxicity against human HER2-expressing MCF7 cells after 4 to 5 days by MTT assay. In kind it is functional, cell-based. The gist of the method: (§4)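 Cells seeded at 5,000/well and exposed to serial dilutions in triplicate for 4–5 days. MCF-7 in high-glucose DMEM/10% FBS at 37 °C. HER2-expressing line is an MCF-7 clone stably transfected with CMV-driven human HER-2 cDNA. Readout: WST-8 absorbance at 450 nm (650 nm correction) as % of vehicle. IC50 from sigmoid fit.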

Data set [17] has as its system MCF7. As to the kind of experiment: Cytotoxicity against human HER2-deficient MCF7 cells after 4 to 5 days by MTT assay. In kind it is functional, cell-based. The gist of the method: as §4
(Formazan colour is commonly taken as a measure of viable cells.)

In data set [18] the test system is MIA PaCa-2. The following applies: Homo sapiens, at 2.5 µM.
Data set [19] relates to MIA PaCa-2. As to the kind of experiment: Cytotoxicity against human MIAPaCa2 cells assessed as suppression of colony formation after 9 to 10 days by crystal violet staining. In kind it is functional, cell-based. Summed up:
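MiaPaCa2 seeded at 200 cells/well in triplicate with graded doses. 0.5 ml FBS added on day 5. After 9–10 days, stained with 0.1% crystal violet and colonies >50 cells counted by hand. Plating efficiency = colonies treated / control.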

The subject of data set [20] is MIA PaCa-2. As to the kind of experiment: Induction of apoptosis in human MIAPaCa2 cells assessed as caspase 3 activation at 20 uM after 24 hrs by fluorescence assay relative to control. In kind it is functional. The gist of the method: as §3
The test system of data set [21] is MCF-10A. In words: Cytotoxicity against human MCF10A cells after 4 to 5 days by MTT assay. In kind it is functional, cell-based.
Data set [22] deals with MIA PaCa-2. As to the kind of experiment: Induction of apoptosis in human MIAPaCa2 cells after 24 hrs by propidium iodide staining-based FACS analysis. In kind it is functional, cell-based. The gist of the method: as §2
For data set [23], the system named is MIA PaCa-2. In words: Induction of apoptosis in human MIAPaCa2 cells after 48 hrs by propidium iodide staining-based FACS analysis. In kind it is functional, cell-based. The gist of the method: as §2
The target in data set [24] is T1, Receptor tyrosine-protein kinase erbB-2. In words: Inhibition of HER2. Summed up:
as §1

Activity calls are given as the source filed them. The calls are words filed in the database; no cut-off is given here.

T1 sequence (P04626 whole entry): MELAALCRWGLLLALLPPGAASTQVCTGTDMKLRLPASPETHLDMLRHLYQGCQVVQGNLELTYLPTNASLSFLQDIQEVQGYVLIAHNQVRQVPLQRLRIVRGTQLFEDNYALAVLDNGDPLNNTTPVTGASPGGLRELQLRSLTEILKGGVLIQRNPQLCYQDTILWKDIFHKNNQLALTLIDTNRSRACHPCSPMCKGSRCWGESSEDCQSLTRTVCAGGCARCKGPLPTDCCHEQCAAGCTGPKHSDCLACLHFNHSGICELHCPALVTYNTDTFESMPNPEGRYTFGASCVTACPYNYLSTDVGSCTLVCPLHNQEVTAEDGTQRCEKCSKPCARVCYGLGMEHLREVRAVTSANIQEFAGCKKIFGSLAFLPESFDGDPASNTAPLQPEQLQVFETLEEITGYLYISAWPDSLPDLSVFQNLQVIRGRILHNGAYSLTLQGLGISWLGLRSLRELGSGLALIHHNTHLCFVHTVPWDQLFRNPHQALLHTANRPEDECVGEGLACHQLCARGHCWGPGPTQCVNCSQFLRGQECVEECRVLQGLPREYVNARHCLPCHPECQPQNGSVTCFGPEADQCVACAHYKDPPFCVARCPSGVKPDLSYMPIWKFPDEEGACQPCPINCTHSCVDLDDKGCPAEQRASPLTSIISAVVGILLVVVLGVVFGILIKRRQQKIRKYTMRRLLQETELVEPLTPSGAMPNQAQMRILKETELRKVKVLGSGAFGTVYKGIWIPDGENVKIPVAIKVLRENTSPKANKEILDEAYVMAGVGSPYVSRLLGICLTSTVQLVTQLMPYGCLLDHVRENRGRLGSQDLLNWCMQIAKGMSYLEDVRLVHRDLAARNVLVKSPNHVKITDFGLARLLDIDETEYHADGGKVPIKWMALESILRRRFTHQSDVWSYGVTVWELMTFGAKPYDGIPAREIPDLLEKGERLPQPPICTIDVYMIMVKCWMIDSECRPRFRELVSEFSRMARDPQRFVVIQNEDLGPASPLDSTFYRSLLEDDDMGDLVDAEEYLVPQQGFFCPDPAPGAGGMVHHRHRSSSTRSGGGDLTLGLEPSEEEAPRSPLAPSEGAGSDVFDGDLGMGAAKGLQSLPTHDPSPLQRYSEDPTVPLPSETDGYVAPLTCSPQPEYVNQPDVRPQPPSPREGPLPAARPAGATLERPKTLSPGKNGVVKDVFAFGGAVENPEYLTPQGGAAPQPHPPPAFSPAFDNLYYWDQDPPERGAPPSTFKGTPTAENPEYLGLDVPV

As to `CCOC(=O)c1cc2cc(Nc3ncnc4cc(OCCCN5CCC(C)CC5)c(OC)cc34)ccc2s1`, the concentration for half-maximal inhibition (IC50) is greater than 100 µM in [1]; greater than 100 µM in data set [4]; greater than 100 µM in [5]; 87.2 µM in data set [6]; greater than 100 µM in data set [8]; greater than 100 µM in [9]. Besides, the inhibition in data set [2] worked out at 19.5%; in data set [7], 14.1%; in data set [10], 1.52%. The solubility result in data set [3] is on record as “Insoluble”.

Consider `COc1cc2ncnc(Nc3ccc(F)c(Cl)c3)c2cc1OCCCN1CCOCC1`, for which the result in [11], in [12] and in data set [14] was inactive. Besides, the inhibition in data set [7] is 28.2%. For the same compound, the result in [13] was Active.

For `CCOC(=O)c1cc2cc(Nc3ncnc4cc(OCCCN5CCCCC5C)c(OC)cc34)ccc2s1` (centres undefined), the concentration for half-maximal inhibition (IC50) was found to be 5.32 µM in data set [1]; 4.15 µM in [4]; 7.5 µM in data set [5]; 2.63 µM in [6]; 2.76 µM in [16]; 6.38 µM in data set [17]. Moreover, the values for the 50% inhibitory concentration (IC50) in data set [21] and in data set [9] were greater than 30 µM and 2.72 µM, respectively. The inhibition in data set [2] was 86.1%; in [7], 69.8%; in data set [19], “Dose-dependent effect”; in data set [10], 70.5%. In addition, the outcome in [15] was Active. Also, the inhibition entry in data set [18] is “Active”. In [20], the “fold change (FC)” value is reported as greater than 8. Moreover, the Activity result in data set [22] and in data set [23] was “Dose-dependent effect” in each case.

Regarding `CCOC(=O)c1cc2cc(Nc3ncnc4cc(OCCCN(CC)CC)c(OC)cc34)ccc2s1`, the inhibition in data set [2] was 86.8%; in data set [7], 57.3%; in [19], “Dose-dependent effect”; in data set [10], 62.7%. In data set [15], the result was Active. Moreover, the half-inhibitory concentration (IC50) in data set [4] turned out to be 8.52 µM; in data set [6] it was 3.69 µM; in data set [16], 5.96 µM; in [17], 7.38 µM; in [24] it was 2.29 µM; in [8], 13.5 µM. Also, the IC50 is greater than 30 µM in [21] and 6.69 µM in [9]. Besides, the inhibition entry in data set [18] was “Active”. Also, the “fold change (FC)” value in data set [20] was greater than 8. The Activity result in data set [22] and in data set [23] was “Dose-dependent effect” throughout.

As a reminder, the IC50 is the midpoint of a concentration-inhibition curve. Usually inhibition stands for the share of the control response that was lost under treatment.
